Data taken from ChEMBL document CHEMBL1122650, “Synthesis and central nervous system properties of 2-[(alkoxycarbonyl)amino]-4(5)-phenyl-2-imidazolines” (J Med Chem, 1984).
The source made the active and inactive calls. The rule behind the calls is not given here.

How the values were obtained:
[1] = HPLC capacity factor (k'); assay type: ADME
Mus musculus [2] = organism: Mus musculus; assay: Evaluated for antagonism of reserpine induced hypothermia;I= Inactive; assay type: functional, organism-based
Method in brief: (§1)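 Male HLa (ICR) BR mice, 18-24 g, in groups of eight; reserpine 5 mg/kg ip given 2 h before oral test compound as aqueous solution. Rectal temperature taken hourly; 1-4-h hypothermia assessed by analysis of variance.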

Mus musculus [3] = organism: Mus musculus; assay: Mouse behavior activity was determined; Dwk=Depressant Weak; assay type: functional, organism-based
Method in brief: (§2)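 Male Simonsen (ICR) fBR mice, 18-24 g, groups of three, given 3, 10, 30, 100, 300 or 1000 mg/kg ip as aqueous solution and observed for behavioral profile; deaths followed up to 7 days.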

Mus musculus [4] = organism: Mus musculus; assay: Compound was evaluated for maximal electroshock antagonism (MES) against mice; Inactive; assay type: functional, organism-based
Method in brief: (§3)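 Male HLa (ICR) BR mice, groups of eight to ten, dosed ip (aqueous solution) 15 min before transcorneal electroshock (50 mA, 0.2 s). End point: abolition of tonic hind-limb extension; quantal ED50 by Litchfield-Wilcoxon.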

[5] = Lethal dose in mouse, in groups of ten; assay type: toxicity, organism-based; details: in vivo
Mus musculus [6] = organism: Mus musculus; assay: Mouse behavior activity was determined; S-D=Stimulant-Depressant; assay type: functional, organism-based; method in brief: as §2
Mus musculus [7] = organism: Mus musculus; assay: Compound was evaluated for maximal electroshock antagonism (MES) against mice; assay type: functional; method in brief: as §3
Mus musculus [8] = assay: Evaluated in vivo for reserpine hypothermia after oral administration in mouse. Minimum active dose was reported; Inactive; assay type: functional, organism-based; method in brief: as §1
Mus musculus [9] = organism: Mus musculus; assay: Evaluated for antagonism of reserpine induced hypothermia; assay type: functional; method in brief: as §1
Mus musculus [10] = organism: Mus musculus; assay: Mouse behavior activity was determined;D= Depressant; assay type: functional, organism-based; method in brief: as §2
Mus musculus [11] = organism: Mus musculus; assay: Righting ability was determined in mice […] rapid rolling (aroused); assay type: functional
Method in brief: (§4)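 Male Simonsen (ICR) fBR mice, 18-24 g, groups of ten, dosed with aqueous compound. Righting ability checked before (unaroused) and after (aroused) rapid rolling in the hand; ED50 by Litchfield-Wilcoxon method.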

Mus musculus [12] = organism: Mus musculus; assay: Righting ability was determined in mice before rapid rolling (unaroused); assay type: functional; method in brief: as §4

Structure (SMILES)	Log k' [1]	Mouse behavior activity (Mus musculus [3])	ED50 (Mus musculus [4])	LD50 [5]	ED50 (Mus musculus [7])	other results
COC(=O)NC1=NC(c2ccc(C(C)C)cc2)CN1 (stereo not drawn)	0.99	Depressant - weak	inactive	500 mg/kg	–	HYPO (Mus musculus [2]): inactive
CCOC(=O)NC1=NCC2c3ccccc3CCN12 (stereo not drawn)	–	–	–	200 mg/kg	–	HYPO (Mus musculus [2]): inactive; Mouse behavior activity (Mus musculus [6]): Stimulant-Depressant
CCOC(=O)NC1=NC(c2cc(C)ccc2C)CN1 (stereo not drawn)	0.88	–	inactive	–	–	–
COC(=O)NC1=NC(c2ccccc2Br)CN1 (stereo not drawn)	0.47	–	–	–	62 mg/kg	–
CCCOC(=O)NC1=NC(c2ccccc2F)CN1C (stereo not drawn)	0.87	–	–	–	23 mg/kg	–
COC(=O)NC1=NCC2(CCc3ccccc32)N1C (stereo not drawn)	0.48	Depressant Weak	inactive	300 mg/kg	–	ED50 (Mus musculus [8]): inactive
COC(=O)NC1=NC(c2cc(F)ccc2F)CN1 (stereo not drawn)	-0.08	Depressant - weak	–	> 300 mg/kg	49 mg/kg	HYPO (Mus musculus [9]): <0.5 mg/kg
COC(=O)NC1=NC(c2ccc3c(c2)OCO3)CN1 (stereo not drawn)	-0.14	–	inactive	200 mg/kg	–	HYPO (Mus musculus [2]): inactive
COC(=O)NC1=NC(c2cc(Cl)cc(Cl)c2)CN1C (stereo not drawn)	–	–	–	–	44 mg/kg	–
CCOC(=O)NC1=NC(c2ccc(F)cc2)CN1C (stereo not drawn)	0.48	–	–	200 mg/kg	100 mg/kg	Mouse behavior activity (Mus musculus [6]): Stimulant-Depressant; HYPO (Mus musculus [9]): <0.5 mg/kg
COC(=O)NC1=NC(C)(c2ccccc2)CN1 (stereo not drawn)	–	–	inactive	–	–	–
COC(=O)NC1=NC(c2ccccc2F)CN1C (stereo not drawn)	0.14	Depressant Weak	–	254 mg/kg	74 mg/kg	ED50 (Mus musculus [8]): inactive
CN(C)CCC=C1c2ccccc2COc2ccccc21 [DOXEPIN]	–	–	–	50 mg/kg	16 mg/kg	Mouse behavior activity (Mus musculus [10]): Depressant; Loss of righting reflex (Mus musculus [11]): 43 mg/kg; Loss of righting reflex (Mus musculus [12]): 40 mg/kg
CCOc1ccccc1OCC1CNCCO1 (stereo not drawn) [VILOXAZINE]	–	–	–	200 mg/kg	17 mg/kg	Mouse behavior activity (Mus musculus [6]): Stimulant-Depressant
COC(=O)NC1=NC2c3ccccc3CC2N1 (stereo not drawn)	-1.14	Depressant Weak	–	700 mg/kg	44 mg/kg	HYPO (Mus musculus [2]): inactive
CC(C)OC(=O)NC1=NC(c2cccc(Cl)c2)CN1 (stereo not drawn)	0.95	–	–	–	79 mg/kg	–
COC(=O)NC1=NC(c2ccccc2)CN1Cc1ccccc1 (stereo not drawn)	1.25	Depressant Weak	–	200 mg/kg	100 mg/kg	HYPO (Mus musculus [2]): inactive
COC(=O)NC1=NC(c2cccc(C)c2)CN1C (stereo not drawn)	0.49	–	–	475 mg/kg	89 mg/kg	Mouse behavior activity (Mus musculus [10]): Depressant; Loss of righting reflex (Mus musculus [11]): 149 mg/kg; Loss of righting reflex (Mus musculus [12]): 90 mg/kg
COC(=O)NC1=NC(c2ccccc2C)CN1C (stereo not drawn)	0.37	–	–	200 mg/kg	68 mg/kg	Mouse behavior activity (Mus musculus [10]): Depressant
COC(=O)NC1=NCC(c2ccccc2)N1C (stereo not drawn)	–	–	inactive	200 mg/kg	–	Mouse behavior activity (Mus musculus [6]): Stimulant-Depressant
